SENP1 inh: blocks the human SENP1 SUMO protease catalytic domain; actives 0.21% (n = 360,000); AID 624204; inhibition, % at 10 µM; recombinant SENP1 catalytic domain, CyPet-SUMO1-YPet FRET cleavage; Q9P0U3;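 active means inhibition at least 30% at 10 µM, raw YFP signal under a set limit, fluorescence ratio 0.5 to 1.5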;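 further: 0% = enzyme with DMSO and 100% = no enzyme wells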
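Test system: hSENP1 catalytic domain, recombinant; Amount: 20 pM final SENP1 enzyme; Medium: Tris pH 8 buffer plus EDTA, NaCl, BME, BSA, NP40, catalase; Schedule: 50 min enzyme reaction, room temperature, light-protected; Technique: FRET fluorescence in CFP and YFP emission channels; Controls: no-enzyme wells low, DMSO-plus-enzyme wells high control.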
SENP8 block-1: SENP8 (human) protease inhibition. recombinant SENP8, Nedd8 substrate fluorescence. inhibition, % at 20 µM. actives 0.64% (n = 360,000); in the data active means inhibition mostly above about 40%, no sharp cut-off; inactive means mostly below about 27%
SENP7 block: SENP7 protease inhibition | inhibition, % at 5 µM | recombinant SENP7, Z-RLRGG-aminoluciferin luminescence, 40 min | Q9BQF6 | actives 1.5% (n = 330,000);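 active means inhibition above about 50% at the single test dose, limit read from the data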;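 further: plate controls were DMSO with enzyme for no effect and no enzyme buffer wells for full effect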
SENP8 block-2: inhibitors of human SENP8 protease; purified SENP8, Z-RLRGG-aminoluciferin cleavage, luminescence; actives 1.2% (n = 330,000); Q96LD8; inhibition, % at 10 µM; in the data active means inhibition above about 50%
UCH37 inh: inhibitors of human deubiquitinating enzyme UCH37; AID 588478; inhibition, % (test concentration not listed); purified proteasome/UCH37, Ub-AMC cleavage fluorescence; actives 0.33% (n = 330,000); Q9Y5K5;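 active means mean inhibition over replicate wells above about 20%, limit read from the data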;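 further: 0% = compound-free wells with enzyme and 100% = wells lacking proteasome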
Target sequence (Q9Y5K5 whole entry, looked up): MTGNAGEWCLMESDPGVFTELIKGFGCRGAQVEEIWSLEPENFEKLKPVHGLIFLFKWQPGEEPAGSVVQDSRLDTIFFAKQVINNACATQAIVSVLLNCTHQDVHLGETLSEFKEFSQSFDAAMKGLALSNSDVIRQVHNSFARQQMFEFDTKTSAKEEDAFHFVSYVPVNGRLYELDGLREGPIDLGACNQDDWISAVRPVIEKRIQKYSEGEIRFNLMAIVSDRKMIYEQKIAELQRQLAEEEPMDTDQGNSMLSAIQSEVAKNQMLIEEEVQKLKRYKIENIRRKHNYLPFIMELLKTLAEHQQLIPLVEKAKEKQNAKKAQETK
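Schedule: 30 min plus 25 min, room temperature / Material: human UCH37 within purified proteasomes / Technique: AMC fluorescence intensity at 355/460 nm / Buffer or medium: pH 7.4 Tris-HCl (50 mM) with ovalbumin, ATP-MgCl2, DTT / Controls: wells without proteasome as full block, compound-free enzyme plus substrate as uninhibited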
SENP6 block: SENP6 protease inhibition; Q9GZR1; actives 1.8% (n = 330,000); Recombinant SENP6 catalytic domain, aminoluciferin luminescence; inhibition, % at 10 µM;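 active means inhibition above about 50% at the single tested dose, limit read from the data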;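 further: plate controls were DMSO wells with enzyme for no effect and DMSO wells lacking enzyme for full effect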
The depositor's hits bear a star; x = no result given. This is a sample that favours compounds with a hit; in the whole collection about 2.6% have one here.

SMILES	SENP1 inh	SENP8 block-1	SENP7 block	SENP8 block-2	UCH37 inh	SENP6 block
Cc1ccc(-c2cn(-c3ccccc3)c(=S)[nH]2)cc1C	0	12	87*	66*	1	81*
Cn1cc(C(=O)NN=CC2=C(N3CCOCC3)/C(=C\c3ccccc3)CC2)ccc1=O	x	x	x	x	10	x
CCOC(=O)N=Nc1c(O)n(CC)c2ccccc12	1	10	4	4	3	13
C/C(=N/Nc1ccc(C(=O)O)cc1)c1ccc(O)c(O)c1O	1	47*	-1	-17	x	-6
CCOC(=O)c1c(C)[nH]c(N=Nc2ccc(OC)cc2)c1C	-1	49*	17	33	5	61*
Cc1cc(C)n2[nH]c(=O)c(N=Nc3cccc(Cl)c3)c2n1	1	48*	1	4	9	-10
COc1cc2c(cc1OC)-c1c(OC)c(OC)cc3ccnc(c13)C2=O	60*	32	6	-3	x	9
O=[N+]([O-])c1ccccc1C=NN1CCN(c2ccncc2S(=O)(=O)N2CCCCC2)CC1	x	x	x	x	6	x
CNC(=O)/C(C#N)=C/c1ccc(-c2nc3ccccc3s2)o1	-35	-422	64*	-2	x	-3
Cc1cc(C)c2nc(N=C(N)NC(=O)Nc3ccccc3)nc(C)c2c1	x	x	x	x	1	x
COc1cccc2c1C(=O)c1c(O)c3c(c(O)c1C2=O)CC(O)(C(C)=O)CC3OC1CC(O)C(O)C(C)O1 (centres undefined)	101	50*	x	x	x	x
CCN(C(=O)CSc1nnc(Cc2ccccc2F)n1N)C1CCS(=O)(=O)C1 (centres undefined)	-11	20	-4	-3	27*	-13
Nc1n[nH]c(N)c1N=Nc1ccc(Cl)cc1	3	54*	5	-5	12	6
Cc1ccc(/C=C2\SC(=S)N(C3CCS(=O)(=O)C3)C2=O)o1 (centres undefined)	-60	56*	11	-6	4	23
CSc1nc2sc(-c3ccccc3)cc2c(=O)n1N	0	-111	98*	94*	-7	95*
Fc1ccccc1-c1nc2ccccc2[nH]1	2	-49	76*	63*	-2	74*
CCCC(C(=O)O)N1C(=O)/C(=C/c2cccn2C)SC1=S (centres undefined)	-41	19	x	x	22*	x
COc1cccc(C=NNC(=O)CC(=O)NCCc2ccc(OC)c(OC)c2)c1	x	x	x	x	3	x
COc1ccc(C=NN2C(=O)C3C4C=CC(CC4)C3C2=O)c(OC)c1 (centres undefined)	x	x	x	x	5	x
COc1cccc(C=NNC(=O)c2nnn(-c3nonc3N)c2C(C)C)c1OCc1ccc(F)cc1	x	x	x	x	1	x
O=C1NC(=Nc2ccccc2)S/C1=C\c1cccs1	-1	17	43	59*	4	69*
O=C(NN=Cc1ccc(Cl)c([N+](=O)[O-])c1)c1ccc2c(c1)OCCO2	x	x	x	x	4	x
Oc1ccc(N=Nc2n[nH]c(-c3ccc(Br)cc3)n2)cc1	2	24	x	x	6	x
Cc1ccc2nc(N3C(=O)C(O)=C(C(=O)c4ccc(C)o4)C3c3ccco3)sc2c1 (centres undefined)	-83	-132	76*	64*	x	78*
CON=CCC(=O)c1ccc(-c2ccccc2)cc1	x	x	x	x	5	x
SMILES	SENP1 inh	SENP8 block-1	SENP7 block	SENP8 block-2	UCH37 inh	SENP6 block
COc1ccc(-n2nc3ccccc3n2)cc1	-4	4	-5	-22	0	-56
O=[N+]([O-])c1ccc(O)c(/C=N/n2cnc3ccccc32)c1	-69	13	30	56*	x	76*
O=C(Nc1nc2cc3c(cc2s1)OCCO3)c1cccs1	1	-385	98*	94*	-46	96*
Cc1ccccc1Nc1nc(-c2sc(NC(=O)c3cccc(Cl)c3)nc2C)cs1	x	x	16	60*	x	77*
Cc1cc(/C=C(\C#N)C(=O)O)c(C)n1C1CC1	-1	-13	6	12	21*	22
Cc1[nH]n(-c2ccccc2)c(=O)c1N=Nc1ccccc1C(=O)O	0	27	3	1	13	2
Cc1ccc(Nc2nc3ccccc3s2)cc1	2	9	87*	72*	2	82*

Source: PubChem BioAssay
